Measured values from ChEMBL document CHEMBL1255304, “In vitro phenotypic susceptibility of human immunodeficiency virus type 2 clinical isolates to protease inhibitors” (Antimicrob Agents Chemother, 2008).

Columns and labels:
[1] = test system: Human immunodeficiency virus 2; assay: Antiviral activity against HIV 2 subtype A clinical isolate expressing 14H-60K/N-65E protease gene sequence from HIV2 infected patient plasma and PBMC obtained before compound treatment measured after 13 months; format: functional, organism-based; settings: Human immunodeficiency virus 2, subtype A
How it was run: (§1)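 Virus isolated by PBMC coculture from patient samples taken before (T0) or during (T1, T2) protease inhibitor exposure, with protease genes sequenced from plasma and PBMC isolates. Susceptibility was tested in the ANRS PBMC assay, and the 50% inhibitory concentration (IC50) was reported.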

[2] = test system: Human immunodeficiency virus 2; assay: Antiviral activity against HIV 2 subtype A clinical isolate expressing 10I-40D-43I-70K-82F-84V-85L-89V-90M-91T/L-98N/K protease gene sequence from HIV2 infected patient plasma and PBMC obtained at T1 during compound treatment measured after 13 months; format: functional, organism-based; settings: Human immunodeficiency virus 2, subtype A; how it was run: as §1
[3] = test system: Human immunodeficiency virus 2; assay: Antiviral activity against HIV 2 subtype A clinical isolate expressing 14H-40D-70K-72R/K-91T/S protease gene sequence from HIV2 infected patient plasma and PBMC obtained before compound treatment measured after 13 months; format: functional, organism-based; settings: Human immunodeficiency virus 2, subtype A; how it was run: as §1
[4] = test system: Human immunodeficiency virus 2; assay: Antiviral activity against HIV 2 subtype B clinical isolate expressing 14Y-61N-99L protease gene sequence from HIV2 infected patient plasma and PBMC obtained before compound treatment measured after 13 months; format: functional, organism-based; settings: Human immunodeficiency virus 2, subtype B\r\n; how it was run: as §1
[5] = test system: Human immunodeficiency virus 2; assay: Antiviral activity against Human immunodeficiency virus type 2 (ISOLATE ROD) after 13 months; format: functional, organism-based; settings: Human immunodeficiency virus 2, ISOLATE ROD
How it was run: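 Reference strain ROD was tested in the ANRS PBMC assay alongside the clinical isolates, and the 50% inhibitory concentration (IC50) was reported.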

[6] = Antiviral activity against Human immunodeficiency virus type 1 (BRU ISOLATE) after […]; format: functional; settings: Human immunodeficiency virus 1
[7] = test system: Human immunodeficiency virus 2; assay: Antiviral activity against HIV 2 subtype H expressing 10I-34E-40P-41Y-60H-63N-70T-73G-82F-89L-92E protease gene sequence from HIV2 infected patient plasma and PBMC obtained at T1 during compound treatment measured after 13 months; format: functional, organism-based; settings: Human immunodeficiency virus 2, subtype H; how it was run: as §1
[8] = test system: Human immunodeficiency virus 2; assay: Antiviral activity against HIV 2 subtype A clinical isolate expressing 54M-65E-71I-74N-90M protease gene sequence from HIV2 infected patient plasma and PBMC obtained at T1 during compound treatment measured after 13 months; format: functional, organism-based; settings: Human immunodeficiency virus 2, subtype A; how it was run: as §1
[9] = test system: Human immunodeficiency virus 2; assay: Antiviral activity against HIV 2 subtype A clinical isolate expressing 14H-17D-43T-68N/D protease gene sequence from HIV2 infected patient plasma and PBMC obtained before compound treatment measured after 13 months; format: functional, organism-based; settings: Human immunodeficiency virus 2, subtype A; how it was run: as §1
[10] = test system: Human immunodeficiency virus 2; assay: Antiviral activity against HIV 2 subtype A clinical isolate expressing 5L/F-14Y/H-17G/D-43T-54I/M-62V/A-70R/K-71I protease gene sequence from HIV2 infected patient plasma and PBMC obtained at T1 during compound treatment measured after 13 months; format: functional, organism-based; settings: Human immunodeficiency virus 2, subtype A; how it was run: as §1
[11] = test system: Human immunodeficiency virus 2; assay: Antiviral activity against HIV 2 subtype B clinical isolate expressing 14Y-19P-33I-61N-71I-75M-84V-90M protease gene sequence from HIV2 infected patient plasma and PBMC obtained at T1 during compound treatment measured after 13 months; format: functional, organism-based; settings: Human immunodeficiency virus 2, subtype B\r\n; how it was run: as §1
[12] = test system: Human immunodeficiency virus 2; assay: Antiviral activity against HIV 2 subtype A clinical isolate expressing 10V/I-40D-43I-56V-70K-82F-84V-89V-90M protease gene sequence from HIV2 infected patient plasma and PBMC obtained at T2 during compound treatment measured after 3 months; format: functional, organism-based; settings: Human immunodeficiency virus 2, subtype A; how it was run: as §1
[13] = test system: Human immunodeficiency virus 2; assay: Antiviral activity against HIV 2 subtype B clinical isolate expressing 12Q-14R-17G/D-19P-61N-62I-92A protease gene sequence from HIV2 infected patient plasma and PBMC obtained before compound treatment measured after 13 months; format: functional, organism-based; settings: Human immunodeficiency virus 2, subtype B\r\n; how it was run: as §1
[14] = test system: Human immunodeficiency virus 2; assay: Antiviral activity against HIV 2 subtype B clinical isolate expressing 12T-14Y-19P-40N-41D-61N-62I-96S-99L protease gene sequence from HIV2 infected patient plasma and PBMC obtained before compound treatment measured after 13 months; format: functional, organism-based; settings: Human immunodeficiency virus 2, subtype B\r\n; how it was run: as §1
[15] = test system: Human immunodeficiency virus 2; assay: Antiviral activity against HIV 2 subtype H expressing 10I-40P-41Y-60H-63N-70T-73G-89L-92E protease gene sequence from HIV2 infected patient plasma and PBMC obtained before compound treatment measured after 13 months; format: functional, organism-based; settings: Human immunodeficiency virus 2, subtype H; how it was run: as §1
[16] = test system: Human immunodeficiency virus 2; assay: Antiviral activity against HIV 2 subtype B clinical isolate expressing 14Y-19P-61N-64V-71I-90M-95I protease gene sequence from HIV2 infected patient plasma and PBMC obtained at T2 during compound treatment measured after 3 months; format: functional, organism-based; settings: Human immunodeficiency virus 2, subtype B\r\n; how it was run: as §1
[17] = test system: Human immunodeficiency virus 2; assay: Antiviral activity against HIV 2 subtype A clinical isolate expressing 10I-17D-40D-43I-46V-66V/A-70R/K protease gene sequence from HIV2 infected patient plasma and PBMC obtained before compound treatment measured after 13 months; format: functional, organism-based; settings: Human immunodeficiency virus 2, subtype A; how it was run: as §1
[18] = test system: Human immunodeficiency virus 2; assay: Antiviral activity against HIV 2 subtype A clinical isolate expressing 10I-17D-40D-43I-45K/R-46V-54M-64I/V-69K/R-71V/I-90M protease gene sequence from HIV2 infected patient plasma and PBMC obtained at T1 during compound treatment measured after 13 months; format: functional, organism-based; settings: Human immunodeficiency virus 2, subtype A; how it was run: as §1

| SMILES | IC50 [1] [nM] | IC90 [1] [nM] | IC50 [2] [nM] | IC90 [2] [nM] | IC50 [3] [nM] | IC90 [3] [nM] | IC50 [4] [nM] | IC90 [4] [nM] | IC50 [5] [nM] | IC90 [5] [nM] | IC50 [6] [nM] | IC90 [6] [nM] | IC50 [7] [nM] | IC90 [7] [nM] | IC50 [8] [nM] | IC90 [8] [nM] | IC50 [9] [nM] | IC90 [9] [nM] | IC50 [10] [nM] | IC90 [10] [nM] | other results |
| --- | --- | --- | --- | --- | --- | --- | --- | --- | --- | --- | --- | --- | --- | --- | --- | --- | --- | --- | --- | --- | --- |
| Cc1cccc(C)c1OCC(=O)N[C@@H](Cc1ccccc1)[C@@H](O)C[C@H](Cc1ccccc1)NC(=O)[C@H](C(C)C)N1CCCNC1=O [LOPINAVIR] | 40 | 200 | 100 | 800 | 20 | 80 | 40 | 70 | 20 | 70 | 30 | 100 | 3200 | 8700 | 400 | 3300 | 30 | 80 | 40 | 400 | IC50 [11]: 200 nM; IC90 [11]: 1500 nM; IC50 [12]: 100 nM; IC90 [12]: 1100 nM; IC50 [13]: 20 nM; IC90 [13]: 200 nM; IC50 [14]: 30 nM; IC90 [14]: 100 nM; IC50 [15]: 60 nM; IC90 [15]: 500 nM; IC50 [16]: 100 nM; IC90 [16]: 900 nM; IC50 [17]: 20 nM; IC90 [17]: 200 nM; IC50 [18]: 1700 nM; IC90 [18]: 8500 nM |
| Cc1c(O)cccc1C(=O)N[C@@H](CSc1ccccc1)[C@H](O)CN1C[C@H]2CCCC[C@H]2C[C@H]1C(=O)NC(C)(C)C [NELFINAVIR] | 60 | 800 | > 17600 | > 17600 | 200 | 400 | 200 | 1000 | 50 | 900 | 2 | 100 | 9000 | 24000 | 3800 | 53000 | 30 | 300 | 14000 | 110000 | IC50 [11]: 14000 nM; IC90 [11]: 107000 nM; IC50 [12]: 10000 nM; IC90 [12]: 81000 nM; IC50 [13]: 40 nM; IC90 [13]: 800 nM; IC50 [14]: 60 nM; IC90 [14]: 200 nM; IC50 [15]: 40 nM; IC90 [15]: 300 nM; IC50 [16]: > 17600 nM; IC90 [16]: > 17600 nM; IC50 [17]: 50 nM; IC90 [17]: 400 nM; IC50 [18]: 1200 nM; IC90 [18]: 15000 nM |
| CC(C)(C)NC(=O)[C@@H]1C[C@@H]2CCCC[C@@H]2CN1C[C@@H](O)[C@H](Cc1ccccc1)NC(=O)[C@H](CC(N)=O)NC(=O)c1ccc2ccccc2n1 [SAQUINAVIR] | 5 | 50 | 6400 | 51000 | 5 | 20 | 14000 | 82000 | 10 | 90 | 10 | 40 | 7300 | 31000 | > 12500 | > 12500 | < 6 | < 6 | > 12500 | > 12500 | IC50 [11]: 8200 nM; IC90 [11]: 65000 nM; IC50 [12]: 22000 nM; IC90 [12]: 180000 nM; IC50 [13]: 60 nM; IC90 [13]: 300 nM; IC50 [14]: 7 nM; IC90 [14]: 20 nM; IC50 [15]: 30 nM; IC90 [15]: 300 nM; IC50 [16]: 6700 nM; IC90 [16]: 52000 nM; IC50 [17]: 2 nM; IC90 [17]: 20 nM; IC50 [18]: 90 nM; IC90 [18]: 700 nM |
| CCC[C@@]1(CCc2ccccc2)CC(O)=C([C@H](CC)c2cccc(NS(=O)(=O)c3ccc(C(F)(F)F)cn3)c2)C(=O)O1 [TIPRANAVIR] | 300 | 2500 | 2800 | 16000 | 400 | 4200 | 400 | 1700 | 400 | 3500 | 50 | 400 | 7300 | 16000 | 4700 | 14000 | 300 | 2200 | 6700 | 26000 | IC50 [11]: 4800 nM; IC90 [11]: 17000 nM; IC50 [12]: 4800 nM; IC90 [12]: 29000 nM; IC50 [13]: 300 nM; IC90 [13]: 2600 nM; IC50 [14]: 400 nM; IC90 [14]: 3000 nM; IC50 [15]: 400 nM; IC90 [15]: 800 nM; IC50 [16]: 4000 nM; IC90 [16]: 12000 nM; IC50 [17]: 300 nM; IC90 [17]: 2700 nM; IC50 [18]: 4100 nM; IC90 [18]: 23000 nM |
